About 3,000 (0.88%) of roughly 340,000 compounds were called active. Many of the other results were omitted from the sample, so actives are more common in it than they were. Values without a mark were called inactive.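 Rule for the calls: active = inhibition above about 50% at 20 µM (limit read from the data); inactive = the rest.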
Target: Carboxy-terminal domain RNA polymerase II polypeptide A small phosphatase 1 (Homo sapiens) (UniProt Q9GZU7)
Assay: inhibition of human SCP1 dephosphorylation activity – biochemical, colorimetric, uHTS, primary screen (AID 493091);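 note: plate controls were DMSO wells with enzyme for no effect and wells lacking enzyme for full effect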
Conditions: Recombinant Scp1, phosphopeptide, malachite green phosphate absorbance; at 20 µM; active compounds read high
Procedure, shortened: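 System: SCP-1 catalytic domain; Reagent: Phospho 17-mer peptide substrate; Doses: one concentration, 20 µM, with 1.0% DMSO; Incubation: 45 min room-temperature reaction, 5 min colour, 30 min stabiliser; Signal: Phosphate-binding colour reagent, absorbance read at 630 nm.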

Carboxy-terminal domain RNA polymerase II polypeptide A small phosphatase 1 (Homo sapiens), sequence (Q9GZU7 76-261 limits assumed): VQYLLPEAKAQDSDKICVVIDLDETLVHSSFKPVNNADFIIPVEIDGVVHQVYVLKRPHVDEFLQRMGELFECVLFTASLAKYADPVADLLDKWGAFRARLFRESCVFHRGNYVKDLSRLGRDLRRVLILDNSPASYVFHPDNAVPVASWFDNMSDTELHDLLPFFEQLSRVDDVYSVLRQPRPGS

Row | Structure (SMILES) | inhibition
1 | O=C(Cc1ccc(Cl)cc1)NCCN1CCN(C(=O)Cc2ccc(Cl)cc2)CC1 | -8.32%
2 | Cc1ccc(C2CN(C)CC2C(=O)c2ccc(F)cc2)cc1 (stereo not given) | 2.83%
3 | CCN(CC)C(=O)Oc1ccc(NC(=O)N2CCOCC2)cc1 | -3.55%
4 | COc1ccc(N2C(=O)/C(=C/c3ccco3)C(=O)NC2=S)cc1 | 92.7% (active)
5 | COc1ccccc1N=C1SCCCN1C | 95.3% (active)
6 | CN(C)C(=O)Oc1ccc2c(c1)O/C(=C\c1ccccc1)C2=O | -15.9%
7 | Nc1ccc(Cc2ccc(N)c(Cl)c2)cc1Cl | -6.26%
8 | CC(=O)Nc1ccc(C(=O)C(Cc2ccccc2)N(C)C)cc1 (stereo not given) | -12.1%
9 | COc1cccc(N2C(=O)NC(=O)/C(=C\c3ccc([N+](=O)[O-])s3)C2=O)c1 | 17.3%
10 | CSc1ccc(C(=O)C2CCCN(Cc3ccn[nH]3)C2)cc1 (stereo not given) | -7.2%
11 | O=C(O)CCn1cc(C=C2C(=O)NC(=S)NC2=O)c(-c2cccc(Br)c2)n1 | 69.2% (active)
12 | CN1CCN(Cc2ccc(OC(F)(F)F)cc2)CC1 | 22.4%
13 | O=c1[nH]c(=O)n(CCc2ccccc2)c(O)c1/C=N/N1CCOCC1 | -5.04%
14 | O=c1[nH]c(=O)n(-c2ccc(F)cc2)c(O)c1C=NCCN1CCCCC1 | -0.8%
15 | Cc1ccc(C)c(NC2=NCCCS2)c1 | -6%
16 | O=C(NCC(c1cccnc1)N1CCN(c2ccccc2)CC1)Oc1ccccc1 (stereo not given) | -0.44%
17 | O=c1[nH]c(=O)n(CCc2ccc(F)cc2)c(O)c1/C=N/N1CCCCC1 | 51% (active)
18 | Cc1ccc(S(=O)(=O)N(C)c2ccc(C(=O)NCC3(N(C)C)CCCCC3)cc2)cc1 | -2.43%
19 | COc1ccc2c(c1)NP(=S)(c1ccccc1)N2 (stereo not given) | 0.52%
20 | COC(=O)C1=C(c2cc3ccccc3s2)C[C@@H]2CC[C@H]1N2C(=O)NCc1cccc2ccccc12 | -7.13%
21 | CCN(CC)CCOC(=O)c1cc2cc(COC)ccc2o1 | 70.7% (active)
22 | O=C1NC(=O)N(Cc2ccco2)C(=O)/C1=C\c1ccc(-c2ccc(F)cc2)o1 | 5.05%
23 | CC(=O)N(C1=NCCCS1)c1ccccc1F | -8.48%
24 | CC1CNCCN1c1ccc(Cl)cc1 (stereo not given) | 2.17%
25 | COc1ccccc1N=Nc1c(O)[nH]c(=S)[nH]c1=O | 9.19%

Reference: PubChem BioAssay AID493091 (Sanford-Burnham Center for Chemical Genomics, 2011)
